# SUMO HTRF inh – SUMOylation inhibition; P63279; HTRF SUMOylation assay, SAE1/SAE2 + UBC9, in vitro; inhibition, % at 35 µM; 290,000 tested, 0.36% active; AID 2006; in the data active = inhibition above about 50%, passing the limit was not always enough
# Target sequence (P63279 whole entry, looked up): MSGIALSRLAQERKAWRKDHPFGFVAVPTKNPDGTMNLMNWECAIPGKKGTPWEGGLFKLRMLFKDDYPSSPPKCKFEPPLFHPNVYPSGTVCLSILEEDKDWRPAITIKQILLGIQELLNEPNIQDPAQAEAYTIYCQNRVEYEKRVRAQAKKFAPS
# Redox H2O2 prof – compounds producing H2O2 with reducing agent – biochemical, NIH compound library profiling, artefact control for MLSCN library redox annotation, primary screen. 200,000 tested, 0.03% active. AID 878. activation, % at 10 µM. DTT-dependent redox cycling H2O2, phenol red/HRP absorbance; 100% = 100 µM peroxide control, 0% = buffer;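 active = activation of at least 50% relative to the plate's high and low controls in the primary single-dose screen; inactive = activation below 50%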;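 note: compound incubated with DTT at 0.8 mM final as the reducing agent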
# HKDC1 inh – HKDC1 (human) hexokinase inhibition. Q2TB90. recombinant HKDC1, G6PDH/diaphorase resazurin coupled fluorescence. inhibition, % at 20 µM. 340,000 tested, 0.16% active. AID 493160;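 active = inhibition above about 35% when tested at 20 µM, limit read from the data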;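 note: plate controls were DMSO wells with enzyme for no effect and DMSO wells lacking enzyme for full effect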
#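 Assay system: in-house recombinant HK5 (HKDC1) enzyme. Input: HKDC1 at 5 µg/mL. Medium: Tris pH 8.0 buffer with MgCl2, Tween-20, BSA, BME. Dosing: single 20 µM dose. Schedule: 90 min reaction incubation at room temperature, dark. Signal: resazurin-to-resorufin fluorescence via G6PDH and diaphorase coupling, 525/613 nm. Controls: DMSO-enzyme wells negative, buffer-substituted wells positive.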
# GSTO1 inh – blocks human GSTO1 in RBBP9 counter-screen; recombinant GSTO1, activity-based probe fluorescence polarization; P78417; inhibition, % at 5.96 µM; 300,000 tested, 1.1% active;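 active = inhibition above the campaign mean inhibition plus 3 SD, cut at about 35% in these data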;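 note: 0% = GSTO1-1 with DMSO and 100% = wells lacking GSTO1-1 enzyme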
# Target sequence (P78417 whole entry, looked up): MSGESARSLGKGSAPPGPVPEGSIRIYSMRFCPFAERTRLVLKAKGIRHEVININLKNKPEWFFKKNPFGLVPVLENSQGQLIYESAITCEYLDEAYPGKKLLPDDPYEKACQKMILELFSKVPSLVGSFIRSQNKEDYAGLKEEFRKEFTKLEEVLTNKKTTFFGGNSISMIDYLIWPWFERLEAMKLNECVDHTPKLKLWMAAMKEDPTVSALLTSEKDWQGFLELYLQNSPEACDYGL
# Apaf-1 inh – inhibitors of human Apaf-1 apoptosome; reconstituted apoptosome caspase-3 activity, DEVD-Rh110 fluorescence; inhibition, % at 20 µM; 330,000 tested, 0.71% active; active = inhibition of at least 40% at 20 µM;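 note: plate controls were DMSO wells for no effect and DEVD-CHO caspase inhibitor wells for full effect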
#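 Assay system – apoptosome proteins · Medium – Hepes buffer, pH 7.5 · Also added – cytochrome c with DEVD-Rh110 · Timing – 30 min compound preincubation, 50 min activation, room temperature · Detection – Rh110 fluorescence, excitation 480 nm, emission 540 nm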
# * = called active by the depositor; i = inactive; / = no result given. Compounds with a hit are over-represented: about 1.4% of the library has one in this group of screens.
SMILES,SUMO HTRF inh,Redox H2O2 prof,HKDC1 inh,GSTO1 inh,Apaf-1 inh
CN1CCN(C2=C(Cl)C(=O)N(C3CCCCC3)C2=O)CC1,8,18,4,0,4
COc1cccc(COc2nc3c(c(=O)n(C)c(=O)n3C)n2C)c1,-8,1,-4,36*,0
O=C(CCN1C(=O)C2CC=CCC2C1=O)Nc1cc(C(F)(F)F)ccc1N1CCCC1 (configuration not stated),/,/,-3,36*,-5
COc1ccc(CCN=C(N)NS(=O)(=O)c2cc(F)ccc2OC)cc1,6,/,-3,0,6
O=C(CCl)Nc1cccc(S(=O)(=O)N2CCCCCC2)c1,2,0,0,91*,11
Cc1ccc(S(=O)(=O)Nc2c(Cl)c(Cl)c(O)c3ccccc23)cc1,92*,/,/,77*,9
COCCN(CC(=O)Nc1cccc(C)c1C)C(=O)c1ccc(-n2cccn2)cc1,/,/,-2,/,-1
Cc1n[nH]c(=O)c2c(NC(=O)CSc3nnc(-c4ccco4)n3C)oc(C)c12,/,/,-6,/,-7
CCOC(=O)C1=C(O)c2ccccc2C(=O)/C1=C\c1ccc(C)cc1,11,0,67*,31,/
CCc1ccc(-c2ccc(SCC(=O)Nc3nnc(C)s3)nn2)cc1,25,-1,-2,36*,-13
O=C1CCC(C(=O)OCC(=O)N2N=C3/C(=C/c4ccccc4)CCCC3C2c2ccccc2)N1 (configuration not stated),10,-1,1,-25,43*
Cc1cc[n+](-c2nc3ccccc3nc2[N-]S(=O)(=O)c2ccccc2)cc1,12,0,8,4,1
Cc1ccc(NC(=S)NCCc2ccccc2)nc1,12,-1,-3,0,8
Cc1cccc(OCC(=O)N=Nc2c(O)[nH]c3ccc([N+](=O)[O-])cc23)c1,14,/,30,20,-7
CC1(C)C(/C=C/C=C/C=C/C=C2\N(CCCCS(=O)(=O)O)c3ccc4ccccc4c3C2(C)C)=[N+](CCCCS(=O)(=O)[O-])c2ccc3ccccc3c21,/,/,28,41*,21
Cc1cccc(NC(=O)CSc2nnc(-c3ccco3)c(-c3ccco3)n2)c1,46,1,10,/,26
COC(=O)C1=C(C)N(Cc2ccccc2)C(=NCc2cccc(Cl)c2)N[C@H]1c1cccc(F)c1,/,/,9,/,67*
CCC(=O)c1ccc(/C=C/c2nc3ccccc3n2C)o1,62*,-1,-4,-4,2
COc1ccc(S(=O)(=O)c2ccc(OC)cc2)cc1,8,1,-7,2,3
C#CCOCCOCCOCCNc1nc(N2CCN(C(=O)[C@H]([C@@H](C)CC)n3cc([C@@H](N)CO)nn3)CC2)nc(N2CCN(C(=O)[C@H](Cc3cc4ccccc4[nH]3)n3cc([C@@H](N)Cc4ccc(O)cc4)nn3)CC2)n1,-9,/,/,10,57*
Cc1cc(C(=O)N(C)Cc2c(F)cccc2Cl)c2ccccc2n1,14,/,4,7,3
COc1ccc2c(C)cc(SCC(=O)Nc3nsc(-c4ccc(C)cc4)n3)nc2c1,8,0,9,7,5
Cc1cccc(C)c1NC(=O)C(C)Sc1n[nH]c(-c2ccncc2)n1 (configuration not stated),8,/,-4,0,-11
Cc1cc(OCC(=O)OC(C)C(=O)Nc2ccc(N3CCOCC3)cc2)ccc1Cl (configuration not stated),/,/,-3,/,5
CCCCCCc1cc2cc(-c3nnc(-c4cc(OC)c(OC)c(OC)c4)o3)c(=O)oc2cc1O,3,0,14,4,63*
SMILES,SUMO HTRF inh,Redox H2O2 prof,HKDC1 inh,GSTO1 inh,Apaf-1 inh
CCC[C@H](CN[C@@H](CNC)[C@H](C)CC)NCCc1cc(C(F)(F)F)cc(C(F)(F)F)c1,13,/,-4,21,12
Cc1ccccc1-c1cc(C(=O)O)n(CC2CC(c3cccnc3)=NO2)n1 (configuration not stated),/,/,-8,/,2
N=C1S/C(=C\c2cccc3ccccc23)C(=O)N1c1ccc(F)cc1,63*,0,9,-3,8
CN(C)CCNS(=O)(=O)c1ccc2c3c(cccc13)C(=O)N2,53*,/,0,4,6
Oc1cccc(NC(=S)N=Nc2c(O)[nH]c3ccccc23)c1,-100,/,-4,-85,-26
Cc1cc(N2CCCC2)c(C)cc1C=O,8,0,-1,1,12
COc1cccc(-n2c(SCc3cc(=O)oc4cc(O)c(O)cc34)nc3ccccc3c2=O)c1,79*,1,17,27,/
O=C(Nc1ccc2nc(-c3cccs3)[nH]c2c1)c1cccs1,22,0,6,-9,2
Cc1ccc(CNC(=O)/C(C#N)=C\c2ccc(N(C)C)cc2)cc1,54*,-4,/,18,15

# Screens deposited in PubChem by several laboratories.
